As usually defined, the CC50 is the concentration that lowers cell viability or growth by half. Usually EC50 stands for the concentration at which the effect is half-maximal.

Drawing on paper PMC4085996 (ChemMedChem, 2014), this text covers CC50 and EC50 for 13 compounds.

Data set [1] has as its system TZM-bl cells. Kind of data set: CytoTox-Glo cytotoxicity assay. It is filed as cell-based. Conditions: one day, average of two independent tests. The method, boiled down: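 Run alongside the antiviral assays. TZM-bl cells were cultured for one day with graded concentrations of test compound. Percent viable cells was determined with the CytoTox-Glo kit according to the manufacturer's protocol.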

Data set [2] has as its system HIV-1 NL4-3 (wild-type) virus. Kind of data set: microbe, parasite or virus in culture. Format: cell-based. Conditions: read-out: EC50 (NL4-3 infection of TZM-bl cells); mean ± SD, at least three independent experiments.

Take `N#Cc1ccc(Nc2nc(Oc3c(F)cc(Br)cc3F)ccc2N)cc1` [6b]: in data set [1], the CC50 was greater than 9590 nM. For the same compound, in data set [2], the EC50 was determined as 7.43 ± 1.1 nM. For `N#Cc1ccc(Nc2nc(Oc3c(F)cc(CO)cc3F)ccc2N)cc1` [6c, N^2-(4′-Cyanophenyl)amino-6-(2”,6”-difluoro-4”-hydroxymethyl)phenoxypyridine-3-amine], in data set [1], the CC50 was greater than 27200 nM. Besides, the EC50 in data set [2] came to 57.1 ± 9.2 nM.

As for `CC(=O)OCc1cc(F)c(Oc2ccc(N)c(Nc3ccc(C#N)cc3)n2)c(F)c1` [6d, N^2-(4′-Cyanophenyl)amino-6-(2”,6”-difluoro-4”-acetoxymethyl)phenoxypyridin-3-amine], the EC50 in data set [2] was 290 ± 46 nM. With `N#Cc1ccc(Nc2nc(Oc3c(F)cc(C=NO)cc3F)ccc2N)cc1` [6e, N^2-(4′-Cyanophenyl)amino-6-(2”,6”-difluoro-4”-(hydroxyimino)methyl)phenoxy pyridin-3-amine], the CC50 in data set [1] was greater than 26200 nM. Moreover, the EC50 in data set [2] was 261 ± 55.1 nM. In the same order, the values of `N#Cc1ccc(Nc2nc(Oc3c(F)cc(C#N)cc3F)ccc2N)cc1` [6f, N^2-(4′-Cyanophenyl)amino-6-(2”,6”-difluoro-4”-cyano)phenoxypyridin-3-amine] are greater than 9390 nM and 5.16 ± 1.57 nM. In the same order, the values of `N#C/C(=C\c1cc(F)c(Oc2ccc(N)c(Nc3ccc(C#N)cc3)n2)c(F)c1)C(N)=O` [6h, (E)-6-[4”-(3-Amino-2-cyano-3-oxoprop-1-enyl)-2”,6”-difluoro]phenoxy-N^2-(4′-cyanophenyl)pyridin-2,3-diamine] are 15800 nM and 370 ± 59 nM.

Consider `CC(=O)CCc1cc(F)c(Oc2ccc(N)c(Nc3ccc(C#N)cc3)n2)c(F)c1` [6i, N^2-(4′-Cyanophenyl)amino-6-(2”,6”-difluoro-4”-(3-oxobutyl)phenoxy)pyridin-3-amine], for which the CC50 in data set [1] was greater than 9800 nM. The EC50 in data set [2] came to 4.66 ± 0.95 nM. In turn, `CCCOC(=O)c1cc(F)c(Oc2ccc(N)c(Nc3ccc(C#N)cc3)n2)c(F)c1` [6j, N^2-(4′-Cyanophenyl)amino-6-(2”,6”-difluoro-4”-propylcarbmethoxy)phenoxypyr idin-3-amine] returned a CC50 in data set [1] of 15300 nM. The EC50 in data set [2] is 99 ± 19 nM.

`N#Cc1ccc(Nc2nc(Oc3c(F)cc(/C=C/C(N)=O)cc3F)ccc2N)cc1` [6k, (E)-N^2-(4′-Cyanophenyl)amino-6-(2”,6”-difluoro-4”-(2-carbamoyl)vinyl)phenoxy pyridin-3-amine] had a 50% cytotoxic concentration (CC50) in data set [1] greater than 24600 nM. The EC50 in data set [2] came out at 614 ± 118 nM. For the compound `N#CCCc1cc(F)c(Oc2ccc(N)c(Nc3ccc(C#N)cc3)n2)c(F)c1` [6l, 6-(4”-(2-Cyanoethyl)-2”,6”-difluoro)phenoxy-N^2-(4′-cyanophenyl)aminopyridin-3-amine], the CC50 in data set [1] was greater than 10200 nM. The EC50 in data set [2] was 2.81 ± 0.59 nM.

For `N#Cc1ccc(Nc2nc(Oc3c(F)cc(CCCO)cc3F)ccc2N)cc1` [6n, N^2-(4′-Cyanophenyl)amino-6-(2”,6”-difluoro-4”-(3-hydroxypropyl)phenoxy) pyridin-3-amine], the CC50 in data set [1] was greater than 25200 nM. The EC50 in data set [2] amounted to 48 ± 9.8 nM. In the same order, the values of `COc1cc(/C=C/C#N)ccc1Oc1ccc(N)c(Nc2ccc(C#N)cc2)n1` [8e, (E)-N^2-(4′-Cyanophenyl)amino-6-(2”-methoxy-4”-cyanovinyl)phenoxypyridin-3-amine] are greater than 20600 nM and 16.7 ± 4.33 nM. In the same order, the values of “N^2-(4′-Cyanophenyl)amino-6-(4”-(2-cyano)propylcarbamoyl-2”,6”-difluoro)phen oxypyridin-3-amine [6m]” are 15100 nM and 350 ± 52 nM.
